Measured values taken from ChEMBL document CHEMBL1152541, “Staurosporine tethered peptide ligands that target cAMP-dependent protein kinase (PKA): optimization and selectivity profiling” (Bioorg Med Chem, 2009).
One block for each compound: values may come before it. *1 amine or outer side, *2 acyl side, *3 side chain or, on linkers, in order; H or OH if unused. Where a SMILES comes first, the peptide text is derived from it. Bridges are numbered along the chain shown (N, C = ends). [ ]: non-standard residue; d: D form. The star is where a group is joined. Staurosporine = CO[C@@H]1[C@H](N(C)*)C[C@H]2O[C@]1(C)n1c3ccccc3c3c4c(c5c6ccccc6n2c5c31)C(=O)NC4; Suc = O=C(CCC(=O)[*:2])[*:1]; Dap = NC[C@H](N)C(=O)O; βAla = NCCC(=O)O

Legend:
[1] = test system: Serine/threonine-protein kinase B-raf (Homo sapiens), P15056 [V600E]; assay: Binding affinity to human BRAF V600E mutant at 500 nM by cell-based competition binding assay relative to control in presence of DTT
Sequence of Serine/threonine-protein kinase B-raf (Homo sapiens), P15056 [V600E] (P15056 whole entry V600E): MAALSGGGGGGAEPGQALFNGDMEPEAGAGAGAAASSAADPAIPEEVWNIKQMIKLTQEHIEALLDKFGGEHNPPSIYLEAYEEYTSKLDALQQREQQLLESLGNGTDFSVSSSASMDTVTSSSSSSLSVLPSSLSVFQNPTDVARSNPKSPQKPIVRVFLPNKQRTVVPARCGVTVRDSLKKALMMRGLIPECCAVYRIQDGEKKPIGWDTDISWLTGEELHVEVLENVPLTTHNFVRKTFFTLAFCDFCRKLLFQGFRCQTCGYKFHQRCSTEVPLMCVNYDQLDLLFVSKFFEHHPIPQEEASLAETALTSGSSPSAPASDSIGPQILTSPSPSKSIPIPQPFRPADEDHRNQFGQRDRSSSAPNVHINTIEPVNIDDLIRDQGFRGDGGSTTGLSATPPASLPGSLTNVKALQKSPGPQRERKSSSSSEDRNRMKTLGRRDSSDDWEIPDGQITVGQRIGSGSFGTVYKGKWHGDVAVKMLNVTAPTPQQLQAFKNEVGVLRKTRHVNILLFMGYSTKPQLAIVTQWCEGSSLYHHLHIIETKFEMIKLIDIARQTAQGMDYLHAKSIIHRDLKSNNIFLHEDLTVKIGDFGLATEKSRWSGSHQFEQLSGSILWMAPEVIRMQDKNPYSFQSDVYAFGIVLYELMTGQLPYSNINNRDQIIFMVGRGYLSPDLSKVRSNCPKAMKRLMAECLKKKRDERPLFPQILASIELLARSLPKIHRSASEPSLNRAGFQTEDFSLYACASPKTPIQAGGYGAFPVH
Method in brief: (§1)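 Kinase binding profiling ran on a commercial (Ambit) competitive binding screen against a panel of 90 kinases. The screen used reducing conditions with 7.5 mM DTT. To withstand the DTT, the bivalent ligand was tested as its amide isostere, with the disulfide replaced. A staurosporine derivative carrying a 3 β-alanine linker was run as the reference compound.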

[2] = target: Ribosomal protein S6 kinase alpha-3 (Homo sapiens) (UniProt P51812); assay: Binding affinity to human RPS6KA3 kinase domain 1 at 500 nM by cell-based competition binding assay relative to control in presence of DTT
[3] = target: Phosphatidylinositol 4,5-bisphosphate 3-kinase catalytic subunit gamma isoform (Homo sapiens) (UniProt P48736); assay: Binding affinity to human PIK3Cgamma at 500 nM by cell-based competition binding assay relative to control in presence of DTT
[4] = target: Dual specificity tyrosine-phosphorylation-regulated kinase 1B (Homo sapiens) (UniProt Q9Y463); assay: Binding affinity to human DYRK1B at 500 nM by cell-based competition binding assay relative to control in presence of DTT
Method in brief: (§2)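 Commercial (Ambit) competitive kinase-binding panel of 90 kinases measured the binding profile. Run under reducing conditions of 7.5 mM DTT. Binding is expressed relative to control.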

[5] = target: T1, Serine/threonine-protein kinase STK11 (Homo sapiens) (UniProt Q15831); assay: Binding affinity to human LKB1 at 500 nM by cell-based competition binding assay relative to control in presence of DTT
T1 sequence (whole entry): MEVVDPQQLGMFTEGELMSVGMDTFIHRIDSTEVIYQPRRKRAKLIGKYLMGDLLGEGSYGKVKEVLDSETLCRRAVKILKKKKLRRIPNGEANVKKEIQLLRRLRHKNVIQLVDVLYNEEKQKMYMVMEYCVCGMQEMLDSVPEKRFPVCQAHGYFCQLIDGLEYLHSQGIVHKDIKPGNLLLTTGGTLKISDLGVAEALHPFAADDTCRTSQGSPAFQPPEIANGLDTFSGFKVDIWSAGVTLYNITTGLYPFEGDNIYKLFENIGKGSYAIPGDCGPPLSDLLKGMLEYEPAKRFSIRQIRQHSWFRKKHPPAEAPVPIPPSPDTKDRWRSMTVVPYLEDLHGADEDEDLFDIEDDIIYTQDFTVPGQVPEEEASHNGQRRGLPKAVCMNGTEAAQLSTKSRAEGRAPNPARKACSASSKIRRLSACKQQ
Method in brief: (§3)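 Competition binding screen (Ambit) across a panel of 90 kinases, scoring test ligand displacement of each kinase's binding relative to control. The screen ran under reducing conditions with 7.5 mM DTT.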

[6] = target: Non-receptor tyrosine-protein kinase TYK2 (Homo sapiens) (UniProt P29597); assay: Binding affinity to human TYK2 kinase domain 2 at 500 nM by cell-based competition binding assay relative to control in presence of DTT
Sequence of Non-receptor tyrosine-protein kinase TYK2 (Homo sapiens) (P29597 whole entry, the tested form may be a part): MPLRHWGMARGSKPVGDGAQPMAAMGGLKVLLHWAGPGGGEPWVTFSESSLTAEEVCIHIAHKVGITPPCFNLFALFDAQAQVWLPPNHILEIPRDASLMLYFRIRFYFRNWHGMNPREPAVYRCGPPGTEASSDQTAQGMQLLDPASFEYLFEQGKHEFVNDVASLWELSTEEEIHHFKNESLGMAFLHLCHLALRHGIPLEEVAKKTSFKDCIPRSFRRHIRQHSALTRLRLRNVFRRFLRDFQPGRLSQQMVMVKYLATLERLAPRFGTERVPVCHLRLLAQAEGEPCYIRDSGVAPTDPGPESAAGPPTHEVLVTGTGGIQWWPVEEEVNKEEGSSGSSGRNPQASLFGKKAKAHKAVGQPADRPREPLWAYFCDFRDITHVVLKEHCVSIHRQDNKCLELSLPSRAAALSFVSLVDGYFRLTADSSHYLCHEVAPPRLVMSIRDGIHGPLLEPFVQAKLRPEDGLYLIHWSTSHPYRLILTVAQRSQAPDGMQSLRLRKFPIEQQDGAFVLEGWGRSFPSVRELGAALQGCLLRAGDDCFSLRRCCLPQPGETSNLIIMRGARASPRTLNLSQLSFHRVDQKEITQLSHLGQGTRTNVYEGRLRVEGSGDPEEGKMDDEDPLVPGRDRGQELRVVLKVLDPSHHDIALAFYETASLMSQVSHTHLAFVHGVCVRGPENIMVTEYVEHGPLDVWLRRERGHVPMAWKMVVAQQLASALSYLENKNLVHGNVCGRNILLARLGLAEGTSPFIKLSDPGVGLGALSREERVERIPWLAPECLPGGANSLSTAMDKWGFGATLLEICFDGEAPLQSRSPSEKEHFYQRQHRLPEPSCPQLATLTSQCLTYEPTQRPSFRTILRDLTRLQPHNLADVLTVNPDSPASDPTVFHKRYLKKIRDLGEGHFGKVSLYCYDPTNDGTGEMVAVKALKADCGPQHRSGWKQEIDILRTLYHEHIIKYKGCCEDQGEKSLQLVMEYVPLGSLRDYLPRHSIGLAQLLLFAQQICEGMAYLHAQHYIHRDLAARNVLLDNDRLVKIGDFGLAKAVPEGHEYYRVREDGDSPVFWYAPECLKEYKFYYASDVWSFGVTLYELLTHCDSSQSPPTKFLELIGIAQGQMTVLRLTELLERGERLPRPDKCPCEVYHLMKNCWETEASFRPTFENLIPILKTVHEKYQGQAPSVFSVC

[7] = target: Tyrosine-protein kinase ABL1 (Homo sapiens) (UniProt P00519); assay: Binding affinity to human ABL1 at 500 nM by cell-based competition binding assay relative to control in presence of DTT; method in brief: as §1
[8] = target: Fibroblast growth factor receptor 3 (Homo sapiens) (UniProt P22607); assay: Binding affinity to human FGFR3 at 200 nM by cell-based competition binding assay relative to control in presence of DTT; method in brief: as §2
[9] = test system: Mast/stem cell growth factor receptor Kit (Homo sapiens), P10721 [D816V]; assay: Binding affinity to human KIT D816V mutant at 200 nM by cell-based competition binding assay relative to control in presence of DTT; method in brief: as §3
[10] = test system: Epidermal growth factor receptor (Homo sapiens), P00533 [L858R]; assay: Binding affinity to human EGFR L858R mutant at 200 nM by cell-based competition binding assay relative to control in presence of DTT; method in brief: as §2
[11] = target: T1, Serine/threonine-protein kinase STK11 (Homo sapiens); assay: Binding affinity to human LKB1 at 200 nM by cell-based competition binding assay relative to control in presence of DTT; method in brief: as §3
[12] = test system: Serine/threonine-protein kinase B-raf (Homo sapiens), P15056 [V600E]; assay: Binding affinity to human BRAF V600E mutant at 200 nM by cell-based competition binding assay relative to control in presence of DTT; method in brief: as §1
[13] = target: Vascular endothelial growth factor receptor 2 (Homo sapiens) (UniProt P35968); assay: Binding affinity to human VEGFR2 at 200 nM by cell-based competition binding assay relative to control in presence of DTT
[14] = target: MAP kinase-interacting serine/threonine-protein kinase 2 (Homo sapiens) (UniProt Q9HBH9); assay: Binding affinity to human MKNK2 at 200 nM by cell-based competition binding assay relative to control in presence of DTT
Sequence of MAP kinase-interacting serine/threonine-protein kinase 2 (Homo sapiens) (Q9HBH9 whole entry, looked up): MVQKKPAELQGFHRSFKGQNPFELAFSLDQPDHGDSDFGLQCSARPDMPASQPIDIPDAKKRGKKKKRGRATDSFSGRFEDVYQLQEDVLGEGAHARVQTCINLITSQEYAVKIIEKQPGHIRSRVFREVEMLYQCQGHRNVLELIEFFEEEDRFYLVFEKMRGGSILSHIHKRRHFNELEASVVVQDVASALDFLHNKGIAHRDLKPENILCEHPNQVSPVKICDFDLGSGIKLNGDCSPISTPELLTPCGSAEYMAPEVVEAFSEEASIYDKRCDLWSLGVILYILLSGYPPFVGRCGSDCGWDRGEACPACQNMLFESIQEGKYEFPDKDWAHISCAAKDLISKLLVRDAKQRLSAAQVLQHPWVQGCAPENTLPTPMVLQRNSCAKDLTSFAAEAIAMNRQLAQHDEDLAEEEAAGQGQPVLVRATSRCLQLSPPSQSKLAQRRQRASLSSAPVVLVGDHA

[15] = target: T2, Serine/threonine-protein kinase Chk1 (Homo sapiens) (UniProt O14757); assay: Binding affinity to human CHEK1 at 200 nM by cell-based competition binding assay relative to control in presence of DTT; method in brief: as §2
T2 sequence (whole entry): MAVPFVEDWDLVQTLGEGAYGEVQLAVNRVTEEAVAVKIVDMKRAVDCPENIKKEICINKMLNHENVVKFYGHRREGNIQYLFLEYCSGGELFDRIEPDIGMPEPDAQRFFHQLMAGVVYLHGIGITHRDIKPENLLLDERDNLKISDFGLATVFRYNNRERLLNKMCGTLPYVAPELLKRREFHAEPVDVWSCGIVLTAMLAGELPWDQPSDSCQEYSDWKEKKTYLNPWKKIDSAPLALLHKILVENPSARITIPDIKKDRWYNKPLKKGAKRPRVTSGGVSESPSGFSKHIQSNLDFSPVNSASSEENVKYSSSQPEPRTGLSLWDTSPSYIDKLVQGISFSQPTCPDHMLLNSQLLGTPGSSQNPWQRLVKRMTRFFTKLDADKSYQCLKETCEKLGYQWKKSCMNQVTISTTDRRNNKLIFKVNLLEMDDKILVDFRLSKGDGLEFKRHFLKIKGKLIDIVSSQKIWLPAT

[16] = target: Cyclin-dependent kinase 7 (Homo sapiens) (UniProt P50613); assay: Binding affinity to human CDK7 at 200 nM by cell-based competition binding assay relative to control in presence of DTT; method in brief: as §1
Sequence of Cyclin-dependent kinase 7 (Homo sapiens) (P50613 whole entry): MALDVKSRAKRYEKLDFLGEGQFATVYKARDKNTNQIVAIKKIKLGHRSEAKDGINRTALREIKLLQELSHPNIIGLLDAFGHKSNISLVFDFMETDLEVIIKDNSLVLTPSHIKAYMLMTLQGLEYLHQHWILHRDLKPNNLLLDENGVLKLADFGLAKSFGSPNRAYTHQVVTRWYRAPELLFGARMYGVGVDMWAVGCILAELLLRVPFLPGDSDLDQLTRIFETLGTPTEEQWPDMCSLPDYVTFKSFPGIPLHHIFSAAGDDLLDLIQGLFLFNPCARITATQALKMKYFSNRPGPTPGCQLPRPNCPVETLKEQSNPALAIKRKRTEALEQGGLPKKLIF

[17] = target: Atypical kinase COQ8A, mitochondrial (Homo sapiens) (UniProt Q8NI60); assay: Binding affinity to human ADCK3 at 50 nM by cell-based competition binding assay relative to control in presence of DTT; method in brief: as §1
Sequence of Atypical kinase COQ8A, mitochondrial (Homo sapiens) (Q8NI60 163-647 limits assumed): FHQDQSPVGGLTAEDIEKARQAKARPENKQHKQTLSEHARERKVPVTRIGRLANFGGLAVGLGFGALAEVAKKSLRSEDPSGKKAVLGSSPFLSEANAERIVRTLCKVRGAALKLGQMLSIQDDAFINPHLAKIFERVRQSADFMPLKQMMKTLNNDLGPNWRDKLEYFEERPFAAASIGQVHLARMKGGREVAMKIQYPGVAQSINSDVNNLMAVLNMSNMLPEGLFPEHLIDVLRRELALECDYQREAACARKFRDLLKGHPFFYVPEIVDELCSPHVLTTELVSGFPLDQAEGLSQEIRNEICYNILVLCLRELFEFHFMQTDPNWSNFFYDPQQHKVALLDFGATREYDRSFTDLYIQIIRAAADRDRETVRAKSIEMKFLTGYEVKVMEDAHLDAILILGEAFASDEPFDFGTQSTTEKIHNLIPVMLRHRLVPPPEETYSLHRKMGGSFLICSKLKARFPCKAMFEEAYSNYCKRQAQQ

[18] = target: MAP kinase-activated protein kinase 2 (Homo sapiens) (UniProt P49137); assay: Binding affinity to human MAPKAPK2 at 50 nM by cell-based competition binding assay relative to control in presence of DTT; method in brief: as §3
[19] = target: Serine/threonine-protein kinase PAK 1 (Homo sapiens) (UniProt Q13153); assay: Binding affinity to human PAK1 at 50 nM by cell-based competition binding assay relative to control in presence of DTT
Sequence of Serine/threonine-protein kinase PAK 1 (Homo sapiens) (Q13153 whole entry): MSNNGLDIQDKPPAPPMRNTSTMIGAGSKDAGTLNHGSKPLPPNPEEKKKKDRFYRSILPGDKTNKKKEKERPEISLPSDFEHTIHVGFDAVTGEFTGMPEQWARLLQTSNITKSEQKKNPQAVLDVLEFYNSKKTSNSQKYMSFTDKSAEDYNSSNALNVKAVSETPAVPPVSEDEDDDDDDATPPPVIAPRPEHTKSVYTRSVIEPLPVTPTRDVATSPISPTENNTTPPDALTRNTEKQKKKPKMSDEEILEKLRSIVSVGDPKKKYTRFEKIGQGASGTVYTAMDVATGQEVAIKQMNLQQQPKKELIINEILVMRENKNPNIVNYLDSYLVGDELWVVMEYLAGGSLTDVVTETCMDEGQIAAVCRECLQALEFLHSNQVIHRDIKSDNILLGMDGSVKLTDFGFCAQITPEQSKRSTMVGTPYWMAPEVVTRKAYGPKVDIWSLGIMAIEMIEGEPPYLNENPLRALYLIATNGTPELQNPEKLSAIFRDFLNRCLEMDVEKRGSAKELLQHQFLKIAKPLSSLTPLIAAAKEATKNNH

[20] = target: Receptor tyrosine-protein kinase erbB-2 (Homo sapiens) (UniProt P04626); assay: Binding affinity to human ERBB2 at 50 nM by cell-based competition binding assay relative to control in presence of DTT; method in brief: as §2
Sequence of Receptor tyrosine-protein kinase erbB-2 (Homo sapiens) (P04626 whole entry): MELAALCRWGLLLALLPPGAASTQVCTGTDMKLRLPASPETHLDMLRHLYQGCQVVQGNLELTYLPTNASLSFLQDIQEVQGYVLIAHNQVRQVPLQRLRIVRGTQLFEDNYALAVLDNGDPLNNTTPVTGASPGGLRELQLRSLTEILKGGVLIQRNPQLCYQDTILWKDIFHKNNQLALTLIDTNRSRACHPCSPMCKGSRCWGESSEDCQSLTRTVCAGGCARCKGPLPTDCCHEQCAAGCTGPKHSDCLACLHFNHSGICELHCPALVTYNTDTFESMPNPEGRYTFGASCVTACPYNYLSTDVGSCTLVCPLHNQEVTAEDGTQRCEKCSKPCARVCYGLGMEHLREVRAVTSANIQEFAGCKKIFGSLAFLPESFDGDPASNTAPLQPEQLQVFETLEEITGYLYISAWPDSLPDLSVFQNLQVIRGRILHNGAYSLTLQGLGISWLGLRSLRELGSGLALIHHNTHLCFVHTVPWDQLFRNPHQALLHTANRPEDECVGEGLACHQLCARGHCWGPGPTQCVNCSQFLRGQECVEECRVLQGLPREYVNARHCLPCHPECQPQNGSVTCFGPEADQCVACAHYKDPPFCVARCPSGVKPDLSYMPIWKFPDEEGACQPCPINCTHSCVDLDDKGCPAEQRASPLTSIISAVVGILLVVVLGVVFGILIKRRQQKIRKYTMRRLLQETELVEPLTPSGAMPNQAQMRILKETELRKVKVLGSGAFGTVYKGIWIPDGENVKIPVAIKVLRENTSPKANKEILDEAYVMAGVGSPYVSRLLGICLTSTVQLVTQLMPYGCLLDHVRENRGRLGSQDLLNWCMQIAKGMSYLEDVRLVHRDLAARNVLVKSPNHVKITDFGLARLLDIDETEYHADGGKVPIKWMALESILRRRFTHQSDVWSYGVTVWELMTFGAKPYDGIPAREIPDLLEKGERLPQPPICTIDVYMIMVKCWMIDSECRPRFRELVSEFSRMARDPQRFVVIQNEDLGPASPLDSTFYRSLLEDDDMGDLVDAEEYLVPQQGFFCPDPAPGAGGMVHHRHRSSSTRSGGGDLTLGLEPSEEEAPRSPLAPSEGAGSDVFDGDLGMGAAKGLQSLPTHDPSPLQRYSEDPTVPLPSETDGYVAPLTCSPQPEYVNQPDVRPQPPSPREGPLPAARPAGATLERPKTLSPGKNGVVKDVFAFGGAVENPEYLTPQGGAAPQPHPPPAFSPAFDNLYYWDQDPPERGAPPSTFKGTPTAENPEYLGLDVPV

- Activity [1]: 94%
- Activity [2]: 44%
- Activity [3]: 15%
- Activity [4]: 5.6%
- Activity [5]: 41%
- Activity [6]: 19%
- Activity [7]: 68%
Compound: CO[C@@H]1[C@H](N(C)C(=O)CCC(=O)NCCC(=O)NCCC(=O)NCCC(N)=O)C[C@H]2O[C@]1(C)n1c3ccccc3c3c4c(c5c6ccccc6n2c5c31)C(=O)NC4

- Activity [8]: 85%
- Activity [9]: 0.65%
- Activity [10]: 86%
- Activity [11]: 81%
- Activity [12]: 100%
- Activity [13]: 73%
- Activity [14]: 57%
- Activity [15]: 60%
- Activity [16]: 74%
Compound: CO[C@@H]1[C@H](N(C)C(=O)CCC(=O)NCCC(=O)NCCC(=O)NCCC(=O)NCCC(=O)NCCC(=O)NCCC(=O)NCCC(=O)N[C@H]2CSSC[C@@H](C(=O)NCC(N)=O)NC(=O)CNC(=O)[C@H](Cc3ccccc3)NC(=O)[C@H](C(C)C)NC(=O)[C@H](CCCNC(=N)N)NC(=O)[C@H](Cc3ccccc3)NC(=O)[C@H](C(C)C)NC2=O)C[C@H]2O[C@]1(C)n1c3ccccc3c3c4c(c5c6ccccc6n2c5c31)C(=O)NC4 ({Staurosporine-Suc-βAla-βAla-βAla-βAla-βAla-βAla-βAla}-CVFRVFGCG-NH2; disulfide 1-8)

- Activity [17]: 91%
- Activity [18]: 100%
- Activity [19]: 66%
- Activity [20]: 100%
Compound: CO[C@@H]1[C@H](N(C)C(=O)CCC(=O)NCCC(=O)NCCC(=O)NCCC(=O)NCCC(=O)NCCC(=O)NCCC(=O)NCCC(=O)N[C@H]2CNC(=O)C[C@@H](C(N)=O)NC(=O)CNC(=O)[C@H](Cc3ccccc3)NC(=O)[C@H](C(C)C)NC(=O)[C@H](CCCNC(=N)N)NC(=O)[C@H](Cc3ccccc3)NC(=O)[C@H](C(C)C)NC2=O)C[C@H]2O[C@]1(C)n1c3ccccc3c3c4c(c5c6ccccc6n2c5c31)C(=O)NC4 ({Staurosporine-Suc-βAla-βAla-βAla-βAla-βAla-βAla-βAla}-[Dap]VFRVFGD-NH2; lactam 1-8)
